The term ED50 denotes the dose that gives a 50% effect, or the effect in half of the subjects.

Active and inactive are the calls of the source. The calls are words filed in the database; no cut-off is given here. Where only a bound is given, the exact number is not on record here.

Results on 15 compounds are retold here after ChEMBL document CHEMBL1148686, “Synthesis and anticonvulsant activity of new N-1',N-3'-disubstituted-2'H,3H,5'H-spiro-(2-benzofuran-1,4'-imidazolidine)-2',3,5'-triones” (2006).

In assay [1] the test system is Mus musculus. Kind of assay: Protection against PTZ-induced convulsions in mouse at 300 mg/kg, ip after 0.5 hrs by scPTZ assay. The assay is classed as functional, organism-based. On the set-up: dose 300 mg/kg. The essentials: (§1)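 Mice received test drug, positive control or vehicle (DMSO) intraperitoneally 30 min before a subcutaneous PTZ injection at 80 mg/kg. The end-point was clonic seizure lasting more than 5 s. Tested up to 300 mg/kg. Run in triplicate (n = 3). ED50 in mg/kg was found by non-linear regression, as mean with 95% confidence intervals.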

Assay [2] deals with Mus musculus. Kind of assay: Protection against electroshock-induced convulsions in mouse up to 300 mg/kg, ip after 0.5 hrs by MES assay. In kind it is functional, organism-based. On the set-up: dose 300 mg/kg. The procedure, abridged: (§2)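 Mice were dosed intraperitoneally with test drug, positive control or vehicle (DMSO) 30 min before electroshock at 50 mA for 0.2 s. The end-point was the hind limb tonic extensor component. Doses up to 300 mg/kg. Done in triplicate (n = 3). ED50 in mg/kg was derived by non-linear regression and given as mean with 95% confidence intervals.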

The test system of assay [3] is Mus musculus. Kind of assay: Protection against PTZ-induced convulsions in ip dosed mouse after 0.5 hrs by scPTZ assay. The assay is classed as functional. The essentials:
as §1

Assay [4] deals with Mus musculus. As to the kind of experiment: Protection against electroshock-induced convulsions in ip dosed mouse after 0.5 hrs by MES assay. In kind it is functional. The procedure, abridged:
as §2

For assay [5], the system named is Mus musculus. As to the kind of experiment: Protection against electroshock-induced convulsions in mouse at 300 mg/kg, ip after 0.5 hrs by MES assay. Also noted: dose 300 mg/kg. The assay is classed as functional, organism-based. The procedure, abridged: as §2
For assay [6], the system named is Mus musculus. Kind of assay: Protection against PTZ-induced convulsions in mouse up to 300 mg/kg, ip after 0.5 hrs by scPTZ assay. In kind it is functional, organism-based. Also noted: dose 300 mg/kg. The essentials:
as §1

For the compound `CN1C(=S)N(c2ccccc2)C(=O)C12OC(=O)c1ccccc12` (stereo not given), the outcome with Mus musculus [1] was Active. Further, the outcome in the assay with Mus musculus [2] was inactive.

For `CCN1C(=O)N(C)C(=O)C12OC(=O)c1ccccc12` (stereo not given), the result in the assay on Mus musculus [1] was Active. The outcome in the assay with Mus musculus [2] was inactive.

Regarding `CCCN1C(=O)N(CCC)C2(OC(=O)c3ccccc32)C1=O` (stereo not given), the ED50 with Mus musculus [3] is 78.5 mg/kg; in the assay with Mus musculus [4] it was above 100 mg/kg.

In turn, `CCN1C(=O)N(c2ccc([N+](=O)[O-])cc2)C(=O)C12OC(=O)c1ccccc12` (stereo not given) displayed an ED50 in the assay on Mus musculus [3] of 41.8 mg/kg. Besides, in the assay on Mus musculus [2], the result was inactive.

`CCN1C(=O)N(c2ccc(OC)cc2)C(=O)C12OC(=O)c1ccccc12` (stereo not given) came in with an ED50 in the assay with Mus musculus [3] of 82.5 mg/kg. In the assay on Mus musculus [5], the result was Active.

Regarding `CCCCN1C(=O)N(CCCC)C2(OC(=O)c3ccccc32)C1=O` (stereo not given), in the assay on Mus musculus [3], the ED50 is above 100 mg/kg. Besides, the result in the assay on Mus musculus [5] was Active.

On to `CN1C(=O)N(c2ccccc2)C(=O)C12OC(=O)c1ccccc12` (stereo not given), for which the 50% effect level with Mus musculus [3] (ED50) was put at a dose of 96.8 mg/kg. The result in the assay on Mus musculus [5] was Active.

`CCC1(c2ccccc2)C(=O)NC(=O)NC1=O` [PHENOBARBITAL] came in with an ED50 in the assay with Mus musculus [3] of 20 mg/kg. Also, the outcome in the assay with Mus musculus [2] was inactive.

Turning to `CN1C(=O)N(c2ccc(F)cc2)C(=O)C12OC(=O)c1ccccc12` (stereo not given), the ED50 in the assay with Mus musculus [3] was 87.1 mg/kg; in the assay on Mus musculus [4], above 100 mg/kg.

Regarding `CCN1C(=O)N(c2ccccc2)C(=O)C12OC(=O)c1ccccc12` (stereo not given), the values for the ED50 in the assay on Mus musculus [3] and with Mus musculus [4] were 54.8 mg/kg and 81 mg/kg, respectively.

On to `O=C1NC(=O)C(c2ccccc2)(c2ccccc2)N1` [PHENYTOIN], for which, in the assay with Mus musculus [4], it took a dose of 8.1 mg/kg to reach the 50% effect level (ED50). Further, the outcome with Mus musculus [6] was inactive.

As for `CC(C)N1C(=O)N(C(C)C)C2(OC(=O)c3ccccc32)C1=O` (stereo not given), the outcome with Mus musculus [1] was Active. Besides, in the assay on Mus musculus [2], the result was inactive.

As to `CN1C(=O)N(c2ccc(C(F)(F)F)cc2)C(=O)C12OC(=O)c1ccccc12` (stereo not given), the ED50 in the assay on Mus musculus [3] and in the assay on Mus musculus [4] was above 100 mg/kg each time.

Turning to `CCN1C(=O)N(c2ccc(F)cc2)C(=O)C12OC(=O)c1ccccc12` (stereo not given), the ED50 with Mus musculus [3] is 85.8 mg/kg; in the assay on Mus musculus [4], above 100 mg/kg.

For the compound `O=C1OC2(C(=O)N(C3CCCCC3)C(=O)N2C2CCCCC2)c2ccccc21` (stereo not given), the result with Mus musculus [6] and with Mus musculus [2] was inactive.
